PRMT1 FP inh: PRMT1 (human) inhibition, primary screen | inhibition, % at 2.79 µM | hit rate 1.3% among 370,000 | recombinant PRMT1, activity-based probe fluorescence polarization;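 active = inhibition above about 21% made by adding two undisclosed values, limit read from the data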
ABHD4 inh: inhibits mouse alpha/beta hydrolase domain 4 | hit rate 0.54% among 370,000 | AID 720543 | purified mABHD4, FP-Rh probe fluorescence polarization | inhibition, % at 8.92 µM;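 active = inhibition exceeding the mean over every tested compound plus 3 SD, cut at about 30% in these data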;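 also: 0% = plate median of compound wells and 100% = S159A mutant with DMSO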
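Test system: mABHD4 protein; Read-out basis: % inhibition; Incubation: 45 min + 60 min at 25 °C; Repeats: single replicate; Technique: fluorescence polarization with parallel and perpendicular emission, 525/598 nm; Compound: 8.92 µM, single dose; Benchmarks: full inhibition S159A mutant plus DMSO, zero as sample-well median.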
TCR CD3 inh: human TCR-CD3 binding inhibition; hit rate 0.37% among 360,000; inhibition, % at 9.4 µM; TAMRA-labeled TCR probe fluorescence, biochemical; in the data active = inhibition above about 19%;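 also: recombinant mutant TCR 2C K166C tagged with TAMRA read by polarization; 0% = receptor in buffer alone and 100% = receptor with positive control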
HTRA1 inhibitor: inhibitors of human serine peptidase HTRA1. recombinant HTRA1, FP-rhodamine activity-based probe, fluorescence polarization. inhibition, % at 5.96 µM. hit rate 0.5% among 340,000. AID 504803; in the data active = inhibition above about 36%;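 also: 0% = enzyme with DMSO and 100% = wells lacking enzyme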
Target sequence (Q92743 whole entry, looked up): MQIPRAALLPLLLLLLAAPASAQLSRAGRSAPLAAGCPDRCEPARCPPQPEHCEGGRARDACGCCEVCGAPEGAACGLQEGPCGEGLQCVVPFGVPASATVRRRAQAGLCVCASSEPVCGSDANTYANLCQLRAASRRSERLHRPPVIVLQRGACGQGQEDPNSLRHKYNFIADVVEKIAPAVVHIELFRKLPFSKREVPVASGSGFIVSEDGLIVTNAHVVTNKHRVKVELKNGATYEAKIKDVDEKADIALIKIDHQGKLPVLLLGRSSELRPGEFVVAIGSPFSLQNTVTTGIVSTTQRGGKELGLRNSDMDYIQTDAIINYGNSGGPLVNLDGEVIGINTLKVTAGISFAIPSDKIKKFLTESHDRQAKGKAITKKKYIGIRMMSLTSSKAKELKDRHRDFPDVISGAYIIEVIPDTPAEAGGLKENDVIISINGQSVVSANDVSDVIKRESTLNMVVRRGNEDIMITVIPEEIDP
SIAE primary: blocks human sialic acid acetylesterase; Q9HAT2; SIAE FP-Rh probe binding, fluorescence polarization; AID 1053197; hit rate 0.69% among 370,000; inhibition, % at 9.66 µM;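 active = inhibition above a cutoff: mean of compounds within the control limits plus 3 SD of those, cut at about 17% in these data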;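 also: 0% = plate median of compound wells and 100% = probe without SIAE protein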
PRMT1 inh conf: PRMT1 (human) inhibition, FP confirmation; shares compounds with PRMT1 FP inh; AID 687036; hit rate 42% among 3,300; recombinant His-PRMT1, activity-based probe fluorescence polarization; inhibition, % at 2.79 µM;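 active = mean inhibition across replicates above the hit cutoff derived for the earlier primary screen, cut at about 22% in these data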
mABHD4 conf: ABHD4 (mouse) inhibition, FP confirmation. shares compounds with ABHD4 inh. purified mABHD4, FP-Rh probe fluorescence polarization. inhibition, % at 8.92 µM. hit rate 55% among 1,800;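 active = mean inhibition across replicates above the hit cutoff set in the primary screen, cut at about 30% in these data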;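 also: 0% = wild-type ABHD4 with DMSO and 100% = catalytically dead S159A mutant with DMSO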
SIAE inh conf: confirmation of human SIAE inhibitors | shares compounds with SIAE primary | SIAE FP-Rh activity-based probe, fluorescence polarization | inhibition, % at 9.66 µM | hit rate 13% among 2,300 | AID 1117263;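 active = mean inhibition of the replicates above the hit cutoff set in the primary screen, cut at about 17% in these data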;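 also: 0% = SIAE with DMSO and probe and 100% = probe without SIAE; inhibitors lower polarization as more probe stays unbound to SIAE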
Numbers without * were called inactive; · = no result given; ! = a repeat was not active. Hits are enriched below; roughly 2.5% of the tested compounds scored in any of these assays.

SMILES	PRMT1 FP inh	ABHD4 inh	TCR CD3 inh	HTRA1 inhibitor	SIAE primary	mABHD4 conf	others
COC(=O)c1cc2c(c3c4cc(F)ccc4n(S(=O)(=O)c4ccc(OC)cc4)c13)C(=O)N(C)C2	0.4	-9.3	0.0	·	-3.2	·
OCCNc1nc(Nc2cc(Cl)ccc2OC2CCCC2)nc(N2CCCC2)n1	2.4	6.2	-5.6	-15.0	-2.5	·
O=C(O)c1[nH]c2ccccc2c1C(c1ccccc1)c1c(C(=O)O)[nH]c2ccccc12	1.4	31.8*	9.0	9.8	6.8	38.2*
Cc1nc(NC(=O)COc2ccccc2)sc1C(=O)Nc1ccccc1	2.9	49.5*	-2.8	-31.8	0.1	49.8*
COc1cccc(CNc2cccc3cccnc23)c1O	-0.6	34.1*	-7.3	34.2	5.5	11.7
O=C(NCCCN1CCCC1)Nc1ccccc1[N+](=O)[O-]	-2.2	0.6	-2.7	2.7	-2.9	·
COc1cc(Cl)ccc1OCc1cc(C(=O)N2C[C@]3(C)C[C@H]2CC(C)(C)C3)no1	0.5	32.4*	7.4	-24.1	-7.4	27.2
Cc1ccc(/C=C2\C(=O)NC(=O)N2C)o1	35.5*	1.9	0.5	-1.2	19.0*	·	PRMT1 inh conf=37.1*;SIAE inh conf=-0.3
CC(=O)Nc1ccc(Nc2nc3ccccc3nc2NS(=O)(=O)c2ccc(Cl)c([N+](=O)[O-])c2)cc1	4.1	49.2*	4.3	32.0	16.3	67.7*
COc1ccc(NC(=O)Nc2ccc3c(c2)N(C)C(=O)CS3)cc1OC	0.2	1.3	-3.5	16.1	7.1	·
CCN(CC)c1ccc(/C=C2/C(=O)ON=C2C)cc1	-17.4	-3.0	-2.5	-1.4	-14.1	·
C/C(=N\Nc1ccc(C(=O)O)cc1)c1ccc2c(c1)Nc1ccccc1S2	3.0	43.4*	0.1	34.8	16.5	77.4*
COc1ccc(C(=O)NC2CCSc3ccccc32)cc1S(=O)(=O)N1CCOCC1 (stereo unspecified)	-0.5	1.4	2.9	0.8	-11.0	·
Nc1cc2c(cc1Br)[nH]c(=O)c1ccccc12	3.4	31.1*	0.8	27.8	-2.9	31.1*
Cc1ccc(/C=N/Nc2cc(C)nc(NCc3ccccc3)n2)cc1	-7.4	33.6*	-3.4	-23.1	1.3	59.8*
O=S(=O)(c1cccc(-c2n[nH]c(=S)n2-c2cccc(C(F)(F)F)c2)c1)N1CCOCC1	6.1	-2.0	1.7	0.8	7.4	·
Nc1cccc2[nH]c(=O)c3ccccc3c12	5.8	30.7*	2.6	9.0	16.4	12.2
O=S(=O)(/N=S1\CC=CCN1S(=O)(=O)c1ccccc1)c1ccccc1 (stereo unspecified)	40.7*	-4.0	-7.5	-3.9	20.0*	·	PRMT1 inh conf=77.5*;SIAE inh conf=1.8
O=C1CS/C(=C\[N+](=O)[O-])N1c1ccccc1	5.1	31.2*	0.7	5.6	3.6	-1.5
O=C(O)c1ccccc1Nc1ccccc1C(=O)O	-1.8	0.0	2.0	-3.3	3.1	·
C=CCn1c(SCCN2CCOCC2)nc2c1c(=O)[nH]c(=O)n2C	1.9	7.5	-0.4	2.6	-2.2	·
COc1ccc(-c2c(C(=O)c3ccc(Br)cc3)[nH]c(N)c2C(=O)NCCc2c[nH]c3ccccc23)cc1OC	0.9	33.1*	2.9	·	8.3	24.3
COC(=O)[C@]12C[C@H](CC(=O)NCc3ccc(OC)c(OC)c3)C(=O)N(Cc3ccco3)C1=C[C@H](C(C)C)O[C@@H]2C1CC1	1.4	3.0	·	·	2.5	·
CCCCCCCCCCOC(=O)Cn1c(COc2ccc(Cl)cc2)[n+](C)c2ccccc21	4.8	35.2*	1.4	34.2	0.5	54.7*
Oc1cc2c(cc1O)C1c3ccc(O)c(O)c3OCC1(O)C2 (stereo unspecified)	55.5*	30.0*	132.0*	25.4	0.1	23.3
SMILES	PRMT1 FP inh	ABHD4 inh	TCR CD3 inh	HTRA1 inhibitor	SIAE primary	mABHD4 conf	others
Cc1cc(C)nc(SCC(=O)N/N=C/c2cccs2)n1	0.2	4.8	3.7	0.0	14.5	·
CSCCC(NC(=O)c1ccco1)C(=O)NCC1CCCCC1 (stereo unspecified)	6.9	3.9	3.2	6.6	3.9	·
C/C(=N\Nc1cccc(C(=O)O)c1)c1cc2ccccc2o1	7.6	32.1*	-8.4	1.9	1.3	30.2*
c1ccc2c(c1)ncc1cccn12	-0.9	-0.7	0.0	-6.0	-1.1	·
O=C(COC(=O)c1ccccc1)Nc1ncc([N+](=O)[O-])s1	24.6*	38.8*	8.9	10.6	-8.7	40.5*
Cc1nc(N2CCN(Cc3nc4ccccc4[nH]3)CC2)c2oc3ccccc3c2n1	4.1	-8.6	-1.9	-12.7	-1.6	·
Cc1ccn2c(NC3CCCCC3)c(-c3cccc(-c4cccc(Cl)c4)c3)nc2c1	3.1	37.8*	-5.5	-7.0	1.7	53.8*
COC(=O)c1ccc(C2N=C(c3cccs3)CC(c3ccccc3O)N2)cc1 (stereo unspecified)	6.9	36.2*	-1.7	-14.8	3.3	-9.4
Cc1ccsc1CN(C)CC(=O)NCC(=O)Nc1ccc(F)cc1	0.1	5.5	-3.4	-3.3	6.2	·
CC[C@]12CCCN3CCc4c(n(c5ccccc45)[C@](O)(C(=O)OC)C1)[C@@H]32	-1.1	-4.0	8.4	-1.8	0.4	·
CC(=O)Nc1ccc(S(=O)(=O)Nc2nc3ccccc3nc2Nc2cccc(O)c2)cc1	-4.3	17.7	1.6	5.2	3.2	·
CC(C)c1ccc2c(c1)C(N1CCNCC1)Cc1ccc(F)cc1S2 (stereo unspecified)	6.0	32.1*	-5.5	·	-11.0	47.4*
O=C(NNc1ccccn1)C(=O)NNS(=O)(=O)c1ccc(Cl)cc1	-1.4	58.2*	2.5	6.0	-1.9	54.7*
Nc1ccc2ccc(N)cc2c1	1.1	34.9*	-3.6	·	7.5	1.5
Cc1ccc(CNC(=O)c2ccc(S(=O)(=O)N3CCCCCC3)cc2)cc1	2.2	2.0	-2.0	1.5	-1.4	·
CCOC(=O)C1=C(CSc2nc(-c3ccncc3)ccc2C#N)OC(N)=C(C#N)C1c1ccc(OC)cc1 (stereo unspecified)	14.8	-4.8	-17.2	-15.4	-16.1	·
CCOC(=O)c1cc(-c2ccccc2)sc1NC(=O)CC	7.1	-1.3	-4.8	-21.7	-12.4	·
COc1ccc2c(c1OC)C(=O)N1c3ccccc3N=C(c3ccc([N+](=O)[O-])cc3)CC21 (stereo unspecified)	32.1*	2.8	3.4	-0.7	21.3*	·	PRMT1 inh conf=7.5;SIAE inh conf=1.5
COc1cc(/C=C2\SC(=O)N(CC(=O)Nc3cccc(C)c3)C2=O)cc([N+](=O)[O-])c1O	8.7	30.8*	-3.7	·	-4.5	80.2*
CC(C)c1c(C#N)c(N)nc(SCC(=O)c2cc3ccccc3oc2=O)c1C#N	-0.1	-3.9	3.0	-4.9	-3.4	·
